Measured values from ChEMBL document CHEMBL1138791, “Acyl sulfonamide anti-proliferatives: benzene substituent structure-activity relationships for a novel class of antitumor agents” (J Med Chem, 2004).

Experiments:
[1] = tested on: L1210; assay: Diameter of zone of inhibition for cell colony formation of leukemia L1210 at the dose of 210 ug; assay type: functional, Mus musculus
Procedure, shortened: (§1)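 Soft agar disk diffusion: leukemia (L1210), solid tumor (HCT116, or colon H15) and normal fibroblast cells seeded in soft agar in separate 60 mm dishes. Compound applied to a filter paper disk (dose in μg/disk) set on the agar. Colony-formation inhibition zones read after 6–7 days at 37 °C. 200 zone units = 6.5 mm; 950 = total inhibition; a range marks partial colony shrinkage. n > 2 unless noted.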

[2] = tested on: HCT-116; assay: Diameter of zone of inhibition for cell colony formation of solid tumor HCT116 at the dose of 210 ug; assay type: functional, Homo sapiens
Procedure, shortened: (§2)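 HCT116, L1210 leukaemia and normal fibroblast cells were seeded in soft agar in separate 60 mm dishes. The compound was applied to a filter-paper disk laid on the agar. Colony-formation inhibition zones were read after 6–7 days at 37 °C and expressed in zone units (200 units = 6.5 mm; 950 = total inhibition; 0 = none). n > 2 unless otherwise indicated.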

[3] = Diameter of zone of inhibition for cell colony formation of normal fibroblast at the dose of 210 ug; Range is 0-6.5; assay type: functional, Homo sapiens; procedure, shortened: as §1
[4] = tested on: HCT-116; assay: Diameter of zone of inhibition for cell colony formation of solid tumor HCT116 at the dose of 190 ug; assay type: functional, Homo sapiens; procedure, shortened: as §1
[5] = Diameter of zone of inhibition for cell colony formation of normal fibroblast at the dose of 190 ug; Range is 0-12.35; assay type: functional, Homo sapiens; procedure, shortened: as §1
[6] = tested on: HT-29; assay: Growth inhibitory activity against human colon HT-29 cell line; assay type: functional
Procedure, shortened: (§3)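 Cell-line screen run at NCI by published procedures. […] The mean graph midpoint is taken across all human cancer cell lines successfully tested.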

[7] = tested on: NCI-H522; assay: Growth inhibitory activity against human lung NCI-H522 cell line; assay type: functional; procedure, shortened: as §3
[8] = tested on: Panel (Carcinoma cell lines); assay: Mean graph mid point value for cytotoxic activity against human cancer cell lines was determined; assay type: functional; procedure, shortened: as §3
[9] = tested on: MCF7; assay: Growth inhibitory activity against human breast MCF-7 cell line; assay type: functional; procedure, shortened: as §3
[10] = tested on: SW-620; assay: Growth inhibitory activity against human colon SW620 cell line; assay type: functional; procedure, shortened: as §3
[11] = tested on: HCT-116; assay: Growth inhibitory activity against human colon HCT116 cell line; assay type: functional; procedure, shortened: as §3
[12] = tested on: RXF 393; assay: Growth inhibitory activity against human renal RXF-393 cell line; assay type: functional; procedure, shortened: as §3
[13] = tested on: HL-60; assay: Growth inhibitory activity against human leukemia HL-60 (TB) cell line; assay type: functional; design: unit not given here
[14] = tested on: L1210; assay: Diameter of zone of inhibition for cell colony formation of leukemia L1210 at the dose of 190 ug; Range is 0-5.525; assay type: functional, Mus musculus; procedure, shortened: as §1
[15] = Diameter of zone of inhibition for cell colony formation of normal fibroblast at the dose of 190 ug; Range is 0-13.65; assay type: functional, Homo sapiens; procedure, shortened: as §1
[16] = tested on: L1210; assay: Diameter of zone of inhibition for cell colony formation of leukemia L1210 at the dose of 210 ug; Range is 3.75-5.525; assay type: functional, Mus musculus; procedure, shortened: as §1
[17] = Diameter of zone of inhibition for cell colony formation of normal fibroblast at the dose of 210 ug; Range is 0-13.975; assay type: functional, Homo sapiens; procedure, shortened: as §1
[18] = Diameter of zone of inhibition for cell colony formation of normal fibroblast at the dose of 210 ug; assay type: functional, Homo sapiens; procedure, shortened: as §1
[19] = tested on: L1210; assay: Diameter of zone of inhibition for cell colony formation of leukemia L1210 at the dose of 210 ug; Range is 0-8.125; assay type: functional, Mus musculus; procedure, shortened: as §1
[20] = tested on: L1210; assay: Diameter of zone of inhibition for cell colony formation of leukemia L1210 at the dose of 190 ug; assay type: functional, Mus musculus; procedure, shortened: as §1
[21] = tested on: HCT-116; assay: Diameter of zone of inhibition for cell colony formation of solid tumor HCT116 at the dose of 190 ug; Range is 22.75-24.375; assay type: functional, Homo sapiens; procedure, shortened: as §2
[22] = Diameter of zone of inhibition for cell colony formation of normal fibroblast at the dose of 190 ug; Range is 0-10.25; assay type: functional, Homo sapiens; procedure, shortened: as §1
[23] = Diameter of zone of inhibition for cell colony formation of normal fibroblast at the dose of 190 ug; assay type: functional, Homo sapiens; procedure, shortened: as §1
[24] = Diameter of zone of inhibition for cell colony formation of normal fibroblast at the dose of 190 ug; Range is 0-12.025; assay type: functional, Homo sapiens; procedure, shortened: as §1
[25] = tested on: L1210; assay: Diameter of zone of inhibition for cell colony formation of leukemia L1210 at the dose of 200 ug; assay type: functional, Mus musculus; procedure, shortened: as §1
[26] = Diameter of zone of inhibition for cell colony formation of normal fibroblast at the dose of 200 ug; assay type: functional, Homo sapiens; procedure, shortened: as §1
[27] = tested on: HCT-116; assay: Diameter of zone of inhibition for cell colony formation of solid tumor HCT116 at the dose of 200 ug; assay type: functional, Homo sapiens; procedure, shortened: as §2
[28] = tested on: L1210; assay: Diameter of zone of inhibition for cell colony formation of leukemia L1210 at the dose of 210 ug; Range is 6.5-8.125; assay type: functional, Mus musculus; procedure, shortened: as §1
[29] = Diameter of zone of inhibition for cell colony formation of normal fibroblast at the dose of 210 ug; Range is 0-9.425; assay type: functional, Homo sapiens; procedure, shortened: as §1
[30] = Diameter of zone of inhibition for cell colony formation of normal fibroblast at the dose of 190 ug; Range is 0-2.275; assay type: functional, Homo sapiens; procedure, shortened: as §1
[31] = tested on: L1210; assay: Diameter of zone of inhibition for cell colony formation of leukemia L1210 at the dose of 190 ug; Range is 0-6.825; assay type: functional, Mus musculus; procedure, shortened: as §1
[32] = Diameter of zone of inhibition for cell colony formation of normal fibroblast at the dose of 190 ug; Range is 0-8.775; assay type: functional, Homo sapiens; procedure, shortened: as §1
[33] = tested on: Mus musculus; assay: Tumor growth delay of human HCT116 colorectal carcinoma in mice after intravenous administration at dose of 100 mg/kg; assay type: functional

`COc1ccc(S(=O)(=O)NC(=O)c2ccc(Cl)cc2Cl)cc1OC` gave an Inhibition [1] of 0 mm, an Inhibition [2] of 16.25 mm and an Inhibition [3] of 6.5 mm.
`Cc1ccc(S(=O)(=O)NC(=O)c2ccc(Cl)cc2Cl)cc1Cl` showed an Inhibition [4] of 18.52 mm and an Inhibition [5] of 12.35 mm.
Work on `COc1ccc(S(=O)(=O)NC(=O)c2ccc(Cl)cc2Cl)cc1` yielded a GI50 [6] of 41.5 µM, an Inhibition [4] of 21.12 mm and a GI50 [7] of 39.6 µM. The MGM [8] was 28.8, the GI50 [9] was 23.9 µM and the GI50 [10] was 9.5 µM. For the same molecule, the GI50 [11] was 3.5 µM, the GI50 [12] was 6.4 µM and the GI50 [13] was 38.9. It also gave an Inhibition [14] of 5.52 mm and an Inhibition [15] of 13.65 mm.
Molecule `O=C(NS(=O)(=O)c1ccc(Br)cc1)c1ccc(Cl)cc1Cl` has an Inhibition [2] of 20.15 mm, an Inhibition [16] of 5.52 mm and an Inhibition [17] of 13.97 mm.
Molecule `Nc1cc(Cl)ccc1C(=O)NS(=O)(=O)c1ccc(Cl)cc1` has an Inhibition [18] of 8.77 mm, an Inhibition [2] of 19.82 mm and an Inhibition [19] of 8.12 mm.
Work on `Cc1cc(Br)ccc1C(=O)NS(=O)(=O)c1ccc(Cl)cc1` yielded an Inhibition [20] of 0 mm, an Inhibition [21] of 24.37 mm and an Inhibition [22] of 10.25 mm.
With `CN(C)c1ccc(C(=O)NS(=O)(=O)c2ccc(Cl)cc2)cc1` the Inhibition [20] was 5.85 mm, the Inhibition [23] was 0 mm and the Inhibition [4] was 11.7 mm.
`Cc1cc(Cl)ccc1C(=O)NS(=O)(=O)c1ccc(Cl)cc1` gave a GI50 [6] of 100 µM, a GI50 [7] of 100 µM and an MGM [8] of 41.7. The GI50 [9] was 17.7 µM, the GI50 [10] was 37.9 µM and the GI50 [11] was 9.7 µM. For the same molecule, the GI50 [12] was 8.6 µM and the GI50 [13] was 49.5.
With `O=C(NS(=O)(=O)c1cccc(-c2ccccc2)c1)c1ccc(Cl)cc1Cl` the Inhibition [20] was 0 mm, the Inhibition [4] was 19.5 mm and the Inhibition [24] was 12.02 mm.
Molecule `O=C(NS(=O)(=O)c1cc([N+](=O)[O-])ccc1Cl)c1ccc(Cl)cc1Cl` has an Inhibition [25] of 0 mm, an Inhibition [26] of 0 mm and an Inhibition [27] of 0 mm.
For `O=C(NS(=O)(=O)c1ccc(-c2ccccc2)cc1)c1ccc(Cl)cc1Cl`, the Inhibition [2] was 16.25 mm, the Inhibition [28] was 8.12 mm and the Inhibition [29] was 9.42 mm.
`O=C(NS(=O)(=O)c1ccc(Cl)cc1)c1ccc(Cl)cc1` showed an Inhibition [20] of 5.85 mm, an Inhibition [4] of 10.72 mm and an Inhibition [30] of 2.27 mm.
Work on `O=C(NS(=O)(=O)c1ccc(Br)c(Br)c1)c1ccc(Cl)cc1Cl` yielded an Inhibition [4] of 13.84 mm, an Inhibition [31] of 6.82 mm and an Inhibition [32] of 8.77 mm.
In the case of `O=C(NS(=O)(=O)c1ccc(Cl)cc1)c1ccc([N+](=O)[O-])cc1`, the Inhibition [20] is reported as 6.5 mm, the Inhibition [23] is reported as 0 mm and the Inhibition [4] is reported as 8.77 mm.
`CCc1c2c(nc3ccc(OC(=O)N4CCC(N5CCCCC5)CC4)cc13)-c1cc3c(c(=O)n1C2)COC(=O)[C@]3(O)CC.Cl` showed a Growth delay [33] of 15 days.
